MsrA inhibitor: bovine MsrA inhibition; purified bovine MsrA, absorbance read-out; inhibition, % at 15.5 µM; hit rate 0.75% among 360,000;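 further: 0% = vehicle wells with enzyme and 100% = reference inhibitor wells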
bovine MsrA act: activators of bovine methionine sulfoxide reductase A. purified bovine MsrA, absorbance read-out. AID 602163. activation, % at 10.6 µM. hit rate 0.3% among 360,000; in the data active means activation above about 7.5%;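 further: 0% = vehicle and 100% = reference activator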
ARFGAP1 inh: rat ARFGAP1 inhibition; AID 651572; hit rate 0.26% among 360,000; Q62848; Arfgap1-stimulated ARF1 GTP hydrolysis, GDP FP detection; inhibition, % at 16.5 µM;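 active means inhibition above a per-plate limit, mean inhibition of low control wells plus 3 SD, cut at about 25% in these data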;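 further: 0% = DMSO wells with enzyme and 100% = wells lacking Arfgap1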
Target sequence (Q62848 1-136 limits assumed): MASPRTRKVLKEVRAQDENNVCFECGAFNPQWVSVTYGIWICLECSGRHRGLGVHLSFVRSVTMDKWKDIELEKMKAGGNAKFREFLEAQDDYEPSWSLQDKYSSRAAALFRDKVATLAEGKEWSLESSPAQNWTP
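Material – truncated rat Arfgap1 GAP domain · Buffer or medium – HEPES-based buffer, pH 7.5 · Reagent – human ARF1(Δ1-17)-GTP substrate · Dosing – 16.5 µM single point, 1.26% DMSO · Schedule – GTP hydrolysis reaction 2 h at 25 °C · Technique – GDP detection by fluorescence polarization · Benchmarks – No-Arfgap1 wells (100%) versus DMSO full-reaction wells (0%) · Repeats – single replicate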
HGIII-sPLA2 inh: Blocks human group III sPLA2 activity; hit rate 0.56% among 370,000; inhibition, % at 12.2 µM; QFRET BODIPY PC-A2 liposome hydrolysis, fluorescence;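 active means inhibition above mean plus 3 SD of compounds lying within the high and low control bounds, cut at about 19% in these data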;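 further: 0% = median of test compound wells and 100% = no enzyme DMSO wells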
Target sequence (Q9NZ20 whole entry, looked up): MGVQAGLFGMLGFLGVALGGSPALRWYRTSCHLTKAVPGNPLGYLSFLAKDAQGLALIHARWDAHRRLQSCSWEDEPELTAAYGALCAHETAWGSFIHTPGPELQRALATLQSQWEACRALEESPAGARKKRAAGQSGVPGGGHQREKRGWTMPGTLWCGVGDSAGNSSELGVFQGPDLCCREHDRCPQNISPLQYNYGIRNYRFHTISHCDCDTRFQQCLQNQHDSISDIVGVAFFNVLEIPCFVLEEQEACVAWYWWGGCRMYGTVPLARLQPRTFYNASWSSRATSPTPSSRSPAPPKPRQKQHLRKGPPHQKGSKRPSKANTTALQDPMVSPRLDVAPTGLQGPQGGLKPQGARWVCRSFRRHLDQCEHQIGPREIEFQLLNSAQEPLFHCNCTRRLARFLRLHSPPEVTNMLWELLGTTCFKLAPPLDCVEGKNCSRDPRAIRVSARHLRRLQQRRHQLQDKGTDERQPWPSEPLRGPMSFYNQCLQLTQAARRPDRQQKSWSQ
NR1D1 modulator: modulates human Rev-erb alpha binding to DNA | P20393 | Rev-erbα–FITC-DNA binding, fluorescence polarization, 90 min | activity, % at 10 µM | hit rate 0.79% among 370,000 | AID 1259318;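 active means activity above about 14%, limit read from the data; passing the limit was not always enough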;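 further: 0% = DMSO wells with 35 nM protein and 100% = DMSO wells with 750 nM protein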
ASAP1 GAP inh: blocks human ASAP1-stimulated Arf1 GTP hydrolysis. GDP FP detection. AID 624377. inhibition, % at 16.5 µM. hit rate 0.19% among 360,000. Q9ULH1; in the data active means inhibition above about 25%;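 further: 0% = vehicle with enzyme and substrate and 100% = no enzyme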
MsrA inh confirm: confirmation of bovine MsrA inhibitors; shares compounds with MsrA inhibitor; purified bovine MsrA, absorbance read-out; inhibition, % at 15.5 µM; hit rate 41% among 2,300; AID 651822;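 further: coupled to thioredoxin reductase with NADPH and selenocystamine and DMSO as substrate; 0% = vehicle only and 100% = full effect of reference inhibitor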
An asterisk follows results filed as active; nt = no result given. Rows were chosen to be rich in hits. Some 2.7% of all compounds tested hit in one or more screens of this group. Unless noted, no stated cut-off is given here; in the data, active means inhibition above about 4.5%; inactive means the rest.

SMILES | MsrA inhibitor | bovine MsrA act | ARFGAP1 inh | HGIII-sPLA2 inh | NR1D1 modulator | ASAP1 GAP inh | MsrA inh confirm
O=C(c1cccs1)N1CC[C@H]2[C@H](CCCN2Cc2ccc(F)cc2)C1 | nt | nt | nt | 0 | 1 | nt | nt
O=C(N/N=C/C=C/c1cccc([N+](=O)[O-])c1)c1ccncc1 | -2 | -3 | 17 | 3 | 2 | 7 | nt
O=C1c2cccc3c([N+](=O)[O-])ccc(c23)C(=O)N1CCc1ccccn1 | -1 | -6 | -2 | 1 | -4 | 1 | nt
COc1cc(OC)c(OC)cc1/C=N/N(C)c1ccccc1 | 3 | -1 | -1 | 3 | -4 | -4 | nt
CC(NC(=O)c1cc2ccc(C(F)(F)F)cc2nc1N)c1cccc2ccccc12 (centres undefined) | nt | nt | nt | 7 | 3 | nt | nt
CCOc1ccccc1-c1cc(C(=O)N/N=C/c2ccc(O)c(OC)c2)c2ccccc2n1 | 4.9* | -7 | -1 | -17 | 2 | 5 | 2
COc1cc(/C=N/N(C)c2ccccc2)ccc1O | 5.3* | -1 | 15 | 1 | 1 | 3 | 4
COc1ccc(NC(=O)Cn2cnc3ccccc3c2=O)cc1OC | 1 | -3 | 8 | 3 | -4 | -10 | nt
COc1cc(/C=N/NC(=O)c2ccc(NS(=O)(=O)c3cccs3)cc2)cc(OC)c1O | 6.5* | -5 | -2 | -13 | 4 | 1 | 6.4*
CC(=O)Nc1cccc(C(C)C2=CCCCC2)c1 (centres undefined) | nt | nt | nt | -2 | 0 | nt | nt
Cc1ccc(S(=O)(=O)NCC2CN(S(=O)(=O)c3ccc(C)cc3)c3ccccc3C(=O)N2c2ccc(F)cc2)cc1 (centres undefined) | nt | nt | nt | -26 | 1 | nt | nt
C(=C\c1ccco1)/c1nc2ccccc2[nH]1 | 5.6* | -3 | 0 | 0 | -1 | 3 | 4.9*
COc1ccc(/C=C/C(=O)C2(O)CCCCC2)cc1OC | 5.3* | -6 | -2 | -3 | 2 | 0 | 4
O=[N+]([O-])c1ccc(N2CCCC2)c([N+](=O)[O-])c1 | 9.0* | -5 | 8 | -3 | 3 | -7 | 5.5*
O=c1ccn(C2CCCO2)c(=O)[nH]1 (centres undefined) | 0 | -1 | 11 | -5 | -6 | -1 | nt
O=C(O)c1cccc(NC2=C(Cl)C(=O)c3ccccc3C2=O)c1 | 4.9* | -10 | -4 | 6 | -1 | 12 | 1
CN1CCCN(C(=O)C2CCCN(C(=O)c3ccc4c(c3)NC(=O)CS4)C2)CC1 (centres undefined) | nt | nt | nt | 2 | -4 | nt | nt
Nc1ccc(C(=O)N/N=C\C=C\c2cccc([N+](=O)[O-])c2)cc1 | 9.9* | -10 | 10 | 9 | 2 | -8 | 6.8*
Cc1ccc(/C=N/Nc2nncc(-c3ccccc3)n2)o1 | 5.8* | -18 | 1 | 1 | -3 | 20 | 5.4*
O=C(Nc1ccc(N2CCOCC2)cc1)c1ccncc1 | 1 | -2 | -3 | 5 | -1 | 2 | nt
N#CCC[C@@H]1CC[C@]2(CCCN(C(=O)c3ccco3)C2)O1 | nt | nt | nt | 7 | 1 | nt | nt
CC(C)NC(=O)/C(C#N)=C/c1ccc2c(c1)OCCO2 | 6.3* | -9 | -12 | 5 | 0 | 8 | 4
Cc1ccc(C(=O)N=c2sccn2C)cc1S(=O)(=O)N1CCOCC1 | 6.0* | -3 | 14 | 9 | 0 | 4 | 3
COc1ccc(C2C(C(=O)Nc3ccc(F)cc3F)CCC(=O)N2c2ccc(OC)cc2)cc1 (centres undefined) | nt | nt | nt | -6 | -6 | nt | nt
Oc1ccc(C=NNc2ccccn2)c(O)c1 | 5.1* | -1 | -12 | -3 | -6 | 11 | 3
SMILES | MsrA inhibitor | bovine MsrA act | ARFGAP1 inh | HGIII-sPLA2 inh | NR1D1 modulator | ASAP1 GAP inh | MsrA inh confirm
COCCNC(=S)N/N=C(\C)c1ccccc1OC | 0 | -3 | -11 | 11 | 2 | 0 | nt
CN(C)/C=N/c1nc2nccc(-c3ccc(F)cc3)n2n1 | 2 | -3 | 9 | -4 | -4 | 1 | nt
CCCCCCCCCCCCCCCCCC(=O)OCC(O)[C@H]1OC[C@H](O)[C@H]1O (some centres undefined) | nt | nt | nt | nt | 1 | nt | nt
CN(CCOC(=O)c1cccs1)C1CN(Cc2cn(Cc3ccccc3Cl)nn2)S(=O)(=O)C1 (centres undefined) | nt | nt | nt | 13 | -3 | nt | nt
Cc1c(OCC(=O)N(C)C)ccc2c(-c3ccccc3)cc(=O)oc12 | 18* | -6 | 16 | 1 | 0 | -2 | 16*
Cc1sc2ncnc(SCC(=O)N3CCCCC3)c2c1C | -1 | -2 | 13 | -2 | -1 | 8 | nt
O=c1ccn([C@@H]2O[C@H](CNCc3ccccc3)[C@@H](O)[C@H]2O)c(=O)[nH]1 | -1 | 3 | -8 | 3 | -5 | -1 | nt
COc1cc(/C=N/n2cnnc2-n2nc(C)cc2C)cc([N+](=O)[O-])c1O | 5.2* | -5 | 17 | 4 | 6 | -6 | 4
CCCC[n+]1ccc(-c2nc3ccc([N+](=O)[O-])cc3[nH]2)cc1 | 4.8* | 0 | 15 | -1 | -4 | -5 | 4
COc1ccccc1N1CCN(C(=O)c2cc3c(C)nn(-c4ccccc4)c3s2)CC1 | nt | nt | nt | 1 | -21 | nt | nt
CCCCn1c(SCC(=O)Nc2ccc(NC(C)=O)cc2)nc2ccccc2c1=O | 0 | -2 | 4 | 0 | 8 | 9 | nt
O=C(CCc1ccccc1)N[C@H]1[C@@H](OC(=O)c2cccnc2)CCC[C@@]12C(=O)N(Cc1ccccc1)c1ccccc12 | nt | nt | nt | -2 | -1 | nt | nt
Cc1ccc(S(=O)(=O)NCCNc2ccc([N+](=O)[O-])cc2C(F)(F)F)cc1 | 29* | -3 | 11 | -25 | 2 | 12 | 21*
Cc1cccc(N=c2oc3cc(O)ccc3cc2C(N)=O)c1 | 8.0* | 0 | 5 | -10 | 6 | 16 | 10*
O=C(Cn1cc(C(F)(F)F)cc(Cl)c1=O)Nc1cccc(Cl)c1 | 0 | -2 | 8 | 4 | 10 | 4 | nt
CC(C)Cc1nc(SCC(=O)N2CCCC2)c2c(=O)n(C)c(=O)n(C)c2n1 | 8.0* | -2 | 4 | -2 | 2 | -5 | 7.2*
Cc1nc2sc3c(c2c(=O)n1N)CCC3 | -1 | -2 | -9 | 0 | 4 | -5 | nt
O=C(N/N=C/c1ccc(N2CCOCC2)s1)c1ccc(NS(=O)(=O)c2cccs2)cc1 | 4.7* | 3 | 2 | -12 | 3 | 17 | 4
COC(=O)c1nc(-c2ccc(C)cc2)oc1N(C)C | 4.8* | -4 | 0 | 6 | 2 | 9 | 2
COc1ccc(/C=C2\N=C(c3ccc(C)cc3)OC2=O)cc1 | -1 | 0 | -1 | -3 | -8 | -8 | nt

Bioassay records from PubChem BioAssay.
